# Data published in ChEMBL document CHEMBL4373686, “Methyl sulfonamide substituents improve the pharmacokinetic properties of bicyclic 2-pyridone based Chlamydia trachomatis inhibitors” (Medchemcomm, 2019).
# Active and inactive are the calls of the source. The rule behind the calls is not given here.
# Tests used:
# Chlamydia trachomatis [1] = assay: (§1) Antibacterial activity against Chlamydia trachomatis 434/Bu serovar L2/ATCC VR-902B in HeLa 229 cells infected with cell lysates from 48 hrs at 2.5 uM compound treated HeLa 229 cells with Chlamydia trachomatis infection assessed as inhibition of reinfection and measured after 48 hrs post re-infection by DAPI staining based arrayscan automated microscopic method relative to control; type: functional, organism-based
# Summary of the method: (§2)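 HeLa 229 cells infected with C. trachomatis L2 EBs at MOI 0.3–0.5; compound added in RPMI 1 h post infection; 44–48 h, then water lysis. 10-fold serial dilutions of lysate reinfect fresh HeLa; 44–46 h, methanol fixed, anti-Chlamydia/FITC antibody plus DAPI stain, IFUs counted by automated microscopy; % IFU versus DMSO control; three independent experiments, duplicates.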
# [2] = Half life in C3H/HeJ mouse at 1.2 mg/kg, iv measured upto 24 hrs; conditions: in vivo
# [3] = Volume of distribution at steady state in C3H/HeJ mouse at 1.2 mg/kg, iv measured upto 24 hrs; conditions: in vivo
# [4] = Clearance in C3H/HeJ mouse at 1.2 mg/kg, iv measured upto 24 hrs; conditions: in vivo
# [5] = Apparent permeability from apical to basolateral side in human Caco2 cells at 1 uM after 15 to 60 mins by LC-MS/MS analysis; type: ADME, cell-based; conditions: caco-2, 1 µM
# Summary of the method: (§3)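 Caco-2 monolayers (passage 94–105) used on day 21 on filter supports; 1 μM donor solution applied apical or basolateral, pH 7.4 both chambers, 37 °C, 500 rpm stirring. Receiver sampled at 15, 30, 60 min, donor at 60 min for mass balance; LC-MS/MS with warfarin internal standard.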
# [6] = Efflux ratio of apparent permeability in human Caco2 cells at 1 uM after 15 to 60 mins by LC-MS/MS analysis; type: ADME, cell-based; conditions: caco-2, 1 µM; summary of the method: as §3
# [7] = Solubility of compound in PBS at 0.2 to 0.5 mg after 48 hrs by LC-MS/MS based shake flask method; type: physicochemical
# Chlamydia trachomatis [8] = assay: as §1, with “1” for “2.5”; type: functional, organism-based; summary of the method: as §2
# [9] = AUC (0 to infinity) C3H/HeJ mouse at 1.2 mg/kg, iv measured upto 24 hrs; conditions: in vivo
# [10] = Intrinsic clearance in mouse liver microsomes at 1 uM incubated for 5 to 60 mins in presence of NADPH by LC-MS/MS analysis; type: ADME, Microsome
# Summary of the method: (§4)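 Liver microsomes 0.5 mg/ml, compound 1 μM in 100 mM phosphate pH 7.4; started with 1 mM NADPH (final). Sampled 0–60 min, quenched in cold acetonitrile, parent remaining by LC-MS/MS; ln % remaining versus time fitted by linear regression.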
# [11] = Intrinsic clearance in human liver microsomes at 1 uM incubated for 5 to 60 mins in presence of NADPH by LC-MS/MS analysis; type: ADME, Microsome; summary of the method: as §4
# [12] = Cmax in C3H/HeJ mouse at 1.2 mg/kg, iv measured upto 24 hrs; conditions: in vivo
# [13] = Fraction unbound in CD-1 mouse plasma at 10 uM incubated for 4 hrs by LC-MS/MS-based equilibrium dialysis method; type: ADME, cell-free
# Summary of the method: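 Rapid equilibrium dialysis: 10% CD-1 mouse plasma in isotonic buffer spiked to 10 μM compound, 1% DMSO final, against phosphate buffer pH 7.4; 37 °C, 900 rpm, 4 h. Matrix-matched samples precipitated with methanol, LC-MS/MS; fu corrected for plasma dilution.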
# HeLa 229 = assay: Cytotoxicity against human HeLa 229 cells assessed as cell viability at 10 uM after 48 hrs resazurin dye based fluorescence method relative to control; conditions: hela 229, 48 h
# Summary of the method: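 HeLa cells in colorless DMEM with 10% FBS, compound in 0.5% DMSO for 48 h; resazurin added, 3 h at 37 °C, 5% CO2, dark; fluorescence ex 535/em 595 nm; triplicate wells as percent of DMSO control.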
# [14] = Tmax in C3H/HeOuJ mouse at 10 mg/kg, po measured upto 24 hrs; conditions: in vivo
# [15] = Oral bioavailability in C3H/HeOuJ mouse at 10 mg/kg measured upto 24 hrs; conditions: in vivo
# [16] = Cmax in C3H/HeOuJ mouse at 1 mg/kg, iv measured upto 24 hrs; conditions: in vivo
# [17] = Half life in C3H/HeOuJ mouse at 10 mg/kg, po measured upto 24 hrs; conditions: in vivo
# [18] = Toxicity in C3H/HeJ mouse infected with Chlamydia trachomatis serovar D/ATCC VR-885 assessed as vital signs at 10 mg/kg, po BID administered 21 consecutive days; type: organism-based; conditions: in vivo, in the assay text read “7 consecutive days” for “21 consecutive days”
# Summary of the method: (§5)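 Female C3H/HeJ mice given 2.4 mg medroxyprogesterone acetate s.c. 10 and 3 days before intravaginal infection (5000 CFU). Nine mice dosed by gavage 100 μL of 2.33 mg/mL emulsion, twice daily; vehicle and doxycycline groups. Vaginal swabs on days 2–21 titrated on HeLa cells, immunostained, counted by automated microscopy.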
# [19] = AUC (0 to infinity) in C3H/HeOuJ mouse at 10 mg/kg, po measured upto 24 hrs; conditions: in vivo
# [20] = Volume of distribution at steady state in C3H/HeJ mouse at 1 mg/kg, iv measured upto 24 hrs; type: ADME, organism-based; conditions: in vivo
# Summary of the method: (§6)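 Female C3H mice, three per dose and route; IV as 50 μL tail-vein injection in PBS with 10% cremophor, 5% EtOH, 4% DMSO; PO as 100 μL gavage in lipid-vehicle/water emulsion. Tail-vein blood at 10 min (IV) and 0.5–24 h; acetonitrile mixed, methanol extracted, LC-MS/MS against spiked blank blood standards; non-compartmental analysis, errors as SD.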
# [21] = AUC (0 to infinity) in C3H/HeOuJ mouse at 1 mg/kg, iv measured upto 24 hrs; conditions: in vivo
# Chlamydia trachomatis [22] = assay: Antibacterial activity against Chlamydia trachomatis serovar D/ATCC VR-885 infected in C3H/HeJ mouse assessed as reduction in vaginal infection at 10 mg/kg, po BID administered 21 consecutive days by vaginal swab based immunostaining arrayscan automated microscopic method; type: functional, organism-based; conditions: in the assay text read “7 consecutive days” for “21 consecutive days”; summary of the method: as §5
# [23] = Half life in C3H/HeJ mouse at 1 mg/kg, iv measured upto 24 hrs; type: ADME, organism-based; conditions: in vivo; summary of the method: as §6
# [24] = Cmax in C3H/HeJ mouse at 10 mg/kg, po measured upto 24 hrs; type: ADME, organism-based; parameters: dose 10 mg/kg, route oral; conditions: in vivo; summary of the method: as §6
# [25] = Clearance in C3H/HeOuJ mouse at 1 mg/kg, iv measured upto 24 hrs; conditions: in vivo
# [26] = Cmax in C3H/HeOuJ mouse at 0.9 mg/kg, iv measured upto 24 hrs; type: ADME, organism-based; parameters: dose 0.9 mg/kg, route intravenous; conditions: in vivo; summary of the method: as §6
# [27] = AUC (0 to infinity) C3H/HeOuJ mouse at 0.9 mg/kg, iv measured upto 24 hrs; type: ADME, organism-based; parameters: dose 0.9 mg/kg, route intravenous, time infinity; conditions: in vivo; summary of the method: as §6
# [28] = Clearance in C3H/HeOuJ mouse at 0.9 mg/kg, iv measured upto 24 hrs; type: ADME, organism-based; conditions: in vivo; summary of the method: as §6
# [29] = Half life in C3H/HeOuJ mouse at 0.9 mg/kg, iv measured upto 24 hrs; type: ADME, organism-based; conditions: in vivo; summary of the method: as §6
# [30] = Volume of distribution at steady state in C3H/HeJ mouse at 0.9 mg/kg, iv measured upto 24 hrs; conditions: in vivo
Compound,inhibition (Chlamydia trachomatis [1]) [%],inhibition (Chlamydia trachomatis [8]) [%],Activity (HeLa 229) [%],further results
Nc1c(Cc2cccc3ccccc23)c(C2CC2)c2n(c1=O)C(n1cc(-c3ccccc3)nn1)CS2 (racemic),91,90,,t1/2 [2]: 3.7 h; Vdss [3]: 27 L/kg; CL [4]: 0.51 L/h; Papp [5]: 0.33 ×10⁻⁶ cm/s; Ratio [6]: 0.6; solubility thermodynamic at 48 h [7]: 0.31 µM; AUC(0-inf) [9]: 0.1 µM·h; CLH [10]: 135 µL/min/mg; CLH [11]: 187 µL/min/mg; Cmax [12]: 40 nM; Fu [13]: < 0.1%
CN(C)c1c(Cc2cccc3ccccc23)cc(=O)n2c1SCC2C(=O)Nc1ccccc1 (racemic),94,78,92,
COc1c(Cc2cccc(C)c2C)cc(=O)n2c1SCC2C(=O)Nc1ccccc1 (racemic),51,22,89,
COc1c(Cc2cccc3ccccc23)cc(=O)n2c1SCC2n1cc(-c2ccccc2)nn1 (racemic),81,,87,
Cc1cccc(NC(=O)C2CSc3c(NS(C)(=O)=O)c(Cc4cccc5ccccc45)cc(=O)n32)c1 (racemic),-2,,92,
COc1c(Cc2cccc(C)c2C)c(N)c(=O)n2c1SCC2C(=O)Nc1ccccc1 (racemic),25,,94,
COC(=O)Nc1c(Cc2cccc3ccccc23)cc(=O)n2c1SCC2C(=O)Nc1ccccc1 (racemic),12,,88,
CC(=O)Nc1c(Cc2cccc3ccccc23)cc(=O)n2c1SCC2C(=O)Nc1ccccc1 (racemic),3,44,90,
COc1c(Cc2cccc3ccccc23)c(N)c(=O)n2c1SCC2C(=O)Nc1ccccc1 (racemic),25,,94,
CS(=O)(=O)Nc1c(Cc2cccc3ccccc23)cc(=O)n2c1SCC2n1cc(-c2ccccc2)nn1 (racemic),88,,91,
COc1c(Cc2cccc(C)c2C)cc(=O)n2c1SCC2c1nc(-c2ccccc2)no1 (racemic),1,,91,
COc1c(Cc2cccc3ccccc23)cc(=O)n2c1SCC2C(=O)Nc1ccc(C)cc1 (racemic),94,62,89,
Cc1cc(F)cc(NC(=O)C2CSc3c(NS(C)(=O)=O)c(Cc4cccc5ccccc45)cc(=O)n32)c1 (racemic),6,6,91,
CS(=O)(=O)Nc1c(Cc2cccc3ccccc23)cc(=O)n2c1SCC2C(=O)Nc1ccccc1 (racemic),89,23,94,Tmax [14]: 1 h; Papp [5]: 30 ×10⁻⁶ cm/s; F [15]: 41%; Ratio [6]: 2; Cmax [16]: 1700 nM; solubility thermodynamic at 48 h [7]: 1.3 µM; t1/2 [17]: 2.6 h; Activity [18]: Non-Toxic; AUC [19]: 20.3 µM·h; Vdss [20]: 0.62 L/kg; AUC [21]: 4.8 µM·h; Activity (Chlamydia trachomatis [22]): inactive; t1/2 [23]: 5.3 h; CLH [10]: 59 µL/min/mg; CLH [11]: 39 µL/min/mg; Cmax [24]: 3700 nM; Fu [13]: 0.39%; CL [25]: 0.01 L/h
COc1c(Cc2cccc(C)c2C)cc(=O)n2c1SCC2C(=O)Nc1cc(C)cc(F)c1 (racemic),95,77,90,Cmax [26]: 410 nM; AUC(0-inf) [27]: 0.95 µM·h; Papp [5]: 2.1 ×10⁻⁶ cm/s; Ratio [6]: 3.2; solubility thermodynamic at 48 h [7]: 0.32 µM; CL [28]: 0.04 L/h; t1/2 [29]: 1.2 h; CLH [10]: 440 µL/min/mg; CLH [11]: 184 µL/min/mg; Vdss [30]: 1.1 L/kg; Fu [13]: 0.1%
COc1c(Cc2cccc3ccccc23)c(N)c(=O)n2c1SCC2C(=O)Nc1ccc(C)cc1 (racemic),51,,91,
CC(C)Nc1c(Cc2cccc3ccccc23)cc(=O)n2c1SCC2C(=O)Nc1ccccc1 (racemic),79,25,91,
COc1c(Cc2cccc(C)c2C)cc(=O)n2c1SCC2C(=O)Nc1ccc(C)cc1 (racemic),98,71,88,
COc1c(Cc2cccc(C)c2C)c(N)c(=O)n2c1SCC2c1nc(-c2ccccc2)no1 (racemic),17,,94,
COc1c(Cc2cccc(C)c2C)c(N)c(=O)n2c1SCC2C(=O)Nc1ccc(C)cc1 (racemic),56,,93,
CS(=O)(=O)Nc1c(Cc2cccc3ccccc23)cc(=O)n2c1SCC2c1nc(-c2ccccc2)n[nH]1 (racemic),20,,93,
COc1c(Cc2cccc(C)c2C)c(N)c(=O)n2c1SCC2C(=O)Nc1cc(C)cc(F)c1 (racemic),47,,92,
O=C(Nc1ccccc1)C1CSc2c(O)c(Cc3cccc4ccccc34)cc(=O)n21 (racemic),21,,93,
COc1c(Cc2cccc3ccccc23)cc(=O)n2c1SCC2C(=O)Nc1ccccc1 (racemic),24,,91,
Nc1c(Cc2cccc3ccccc23)c(C2CC2)c2n(c1=O)C(C(=O)Nc1ccccc1)CS2 (racemic),98,94,,
O=C(Nc1ccccc1)C1CSc2c(C3CC3)c(Cc3cccc4ccccc34)cc(=O)n21 (racemic),87,67,,
